Laboratory results published in PMC5598257 (Toxicology Reports, 2015).

Tests used:
[1] = Stability; type: physicochemical; details: for Rate constants, K (×10^4): hydrolysis in phosphate buffer (D2O), pseudo-first-order
Procedure, shortened: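 DMPC was sonicated in D2O phosphate buffer (pH 5.0–8.0) at 30% power for 5 min, 10 s on/off. To 800 μl of buffer with or without vesicles (compound:DMPC 1:5), 15 μl of a 0.337 M CDCl3 stock of test compound was added. 1H NMR ran at 25 °C, 128 scans, 2 s relaxation delay, integrating the C6H signal. Single-point runs. Pseudo-first-order rate constants; inhibition ratio is K without/with DMPC.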

[2] = tested on: MDA-MB-435s (human melanoma); test: In vitro cytotoxicity assay; type: cell-based; details: MDA-MB-435s cells, 72 h, MTT
Procedure, shortened: (§1)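 Cells were grown in DMEM with 10% FBS and seeded at 1–2 × 10^4 per well, depending on the line. Test compound (free, or co-evaporated with DMPC 1:5 from chloroform) was added at once at 250, 50, 10, 2, 0.4 and 0.08 μM. Incubation ran 72 h at 37 °C, 5% CO2. Survival was read by MTT at OD 540 nm. Buffer-treated controls were on a separate plate. Triplicate runs; IC50 by curve fitting.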

[3] = tested on: MCF-7 (human breast adenocarcinoma, estrogen-positive); test: In vitro cytotoxicity assay; type: cell-based; details: MCF-7 cells, 72 h, MTT
Procedure, shortened: as §1

[4] = tested on: H9C2 (rat myocardium); test: In vitro cytotoxicity assay; type: cell-based; details: H9C2 normal cells, 72 h, MTT
Procedure, shortened: as §1

[5] = aqueous solutions, base catalyzed hydrolysis to 5-fluorouracil; cited from earlier work
[6] = tested on: C6 (rat glial tumor); test: In vitro cytotoxicity assay; type: cell-based; details: C6 cells, 72 h, MTT
Procedure, shortened: as §1

[7] = tested on: SH-SY-5Y (human neuroblastoma); test: In vitro cytotoxicity assay; type: cell-based; details: SH-SY-5Y cells, 72 h, MTT
Procedure, shortened: as §1

Compound	Rate constants, K (×10^4) ([1]; pH 5.0, 25 °C)	Rate constants, K (×10^4) ([1]; pH 6.0, 25 °C)	Rate constants, K (×10^4) ([1]; pH 7.0, 25 °C)	Rate constants, K (×10^4) ([1]; pH 8.0, 25 °C)	Inhibition ratio, K1/K3 ([1]; pH 8.0, K of 1 alone over K of 1 with DMPC (3))	Time practically kept unharmed ([1]; phosphate buffer pH 5, without DMPC)	Time degradation completely prevented ([1]; with 2 (DMPC, 1:5), phosphate buffer, at decreasing pH) [days]	IC50, concentration providing 50% cell killing effect [2]	IC50, concentration providing 50% cell killing effect [3]	IC50, concentration providing 50% cell killing effect [4]	pH of highest stability [5]	IC50, concentration providing 50% cell killing effect [6]	IC50, concentration providing 50% cell killing effect [7]
CCCCCCNC(=O)n1cc(F)c(=O)[nH]c1=O [compound 1, 1-hexylcarbamoyl-5-fluorouracil]	0 ×10^4	0.17 ×10^4	0.54 ×10^4	0.70 ×10^4	over 7	more than 14 h	≥ 2	no activity in vitro	no activity in vitro	not cardiotoxic	~4		
CCCCCCCCCCCCCC(=O)OC[C@H](COP(=O)([O-])OCC[N+](C)(C)C)OC(=O)CCCCCCCCCCCCC [compound 2, 1,2-dimyristoyl-sn-glycero-3-phosphocholine]												no cytotoxic effect	no cytotoxic effect
